ChEMBL document CHEMBL3994654, “Discovery of phenyl acetamides as potent and selective GPR119 agonists” (Bioorg Med Chem Lett, 2017)
In brackets after ≈: the same amount, converted by molar mass. Blank lines part the entries; values can stand above or below the compound they belong to.

Tests used:
[1] = target: T1, Glucose-dependent insulinotropic receptor (Homo sapiens, UniProt Q8TDV5); assay: Agonist activity at human GPR119 expressed in HEK293 cells assessed as increase in intracellular cAMP level after 60 mins by HTRF assay; assay type: functional, cell-based
T1 sequence (Q8TDV5 whole entry): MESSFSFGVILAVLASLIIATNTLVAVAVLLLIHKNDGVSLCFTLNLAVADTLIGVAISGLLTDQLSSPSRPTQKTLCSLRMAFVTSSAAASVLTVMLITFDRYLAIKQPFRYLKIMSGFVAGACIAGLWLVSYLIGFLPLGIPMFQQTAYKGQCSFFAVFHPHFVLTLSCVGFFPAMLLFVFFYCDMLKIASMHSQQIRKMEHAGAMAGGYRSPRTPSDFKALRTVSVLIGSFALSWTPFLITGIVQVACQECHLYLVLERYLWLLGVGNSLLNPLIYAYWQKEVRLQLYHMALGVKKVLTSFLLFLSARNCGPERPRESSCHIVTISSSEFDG
Summary of the method: (§1)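 cAMP stimulation is also given as % control at the top concentration, relative to an internal agonist control set at 100% cAMP stimulation. EC50 values are means of at least 2 independent experiments, except for two compounds.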

[2] = target: T2, Glucose-dependent insulinotropic receptor (Homo sapiens) (UniProt Q8TDV5); assay: Agonist activity at human GPR119 expressed in HEK293 cells assessed as increase in intracellular cAMP level after 60 mins by HTRF assay relative to control; assay type: functional, cell-based
T2 sequence (whole entry): T1 sequence (Q8TDV5 whole entry)
Summary of the method: (§2)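 EC50 values are means of at least 2 independent experiments, with a few single determinations. Maximal response is reported as the percentage of cAMP stimulation at the maximal dose tested, normalised to an internal agonist control set as 100%.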

[3] = target: T3, Glucose-dependent insulinotropic receptor (Mus musculus, UniProt Q7TQP3); assay: Agonist activity at mouse GPR119 expressed in CHO cells co-expressing Galpha15 assessed as increase in intracellular cAMP level after 60 mins by HTRF assay; assay type: functional, cell-based; summary of the method: as §1
T3 sequence (Q7TQP3 whole entry): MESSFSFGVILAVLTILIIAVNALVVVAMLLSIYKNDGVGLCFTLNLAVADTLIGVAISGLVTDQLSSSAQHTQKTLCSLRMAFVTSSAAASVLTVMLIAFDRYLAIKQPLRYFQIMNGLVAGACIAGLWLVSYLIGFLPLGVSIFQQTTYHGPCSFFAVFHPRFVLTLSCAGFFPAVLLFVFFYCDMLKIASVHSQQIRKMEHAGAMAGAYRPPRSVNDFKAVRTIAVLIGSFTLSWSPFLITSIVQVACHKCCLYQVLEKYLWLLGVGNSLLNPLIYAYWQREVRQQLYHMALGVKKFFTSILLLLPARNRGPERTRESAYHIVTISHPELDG

[4] = target: T4, Glucose-dependent insulinotropic receptor (Mus musculus) (UniProt Q7TQP3); assay: Agonist activity at mouse GPR119 expressed in CHO cells co-expressing Galpha15 assessed as increase in intracellular cAMP level after 60 mins by HTRF assay relative to control; assay type: functional, cell-based; summary of the method: as §2
T4 sequence (whole entry): T3 sequence (Q7TQP3 whole entry)

[5] = Kinetic solubility in fasted state simulated intestinal fluid at pH 6.5; assay type: physicochemical; conditions: read-out: Kinetic_solubility
[6] = target: T5, Voltage-gated inwardly rectifying potassium channel KCNH2 (Homo sapiens, UniProt Q12809)
T5 sequence (Q12809 whole entry): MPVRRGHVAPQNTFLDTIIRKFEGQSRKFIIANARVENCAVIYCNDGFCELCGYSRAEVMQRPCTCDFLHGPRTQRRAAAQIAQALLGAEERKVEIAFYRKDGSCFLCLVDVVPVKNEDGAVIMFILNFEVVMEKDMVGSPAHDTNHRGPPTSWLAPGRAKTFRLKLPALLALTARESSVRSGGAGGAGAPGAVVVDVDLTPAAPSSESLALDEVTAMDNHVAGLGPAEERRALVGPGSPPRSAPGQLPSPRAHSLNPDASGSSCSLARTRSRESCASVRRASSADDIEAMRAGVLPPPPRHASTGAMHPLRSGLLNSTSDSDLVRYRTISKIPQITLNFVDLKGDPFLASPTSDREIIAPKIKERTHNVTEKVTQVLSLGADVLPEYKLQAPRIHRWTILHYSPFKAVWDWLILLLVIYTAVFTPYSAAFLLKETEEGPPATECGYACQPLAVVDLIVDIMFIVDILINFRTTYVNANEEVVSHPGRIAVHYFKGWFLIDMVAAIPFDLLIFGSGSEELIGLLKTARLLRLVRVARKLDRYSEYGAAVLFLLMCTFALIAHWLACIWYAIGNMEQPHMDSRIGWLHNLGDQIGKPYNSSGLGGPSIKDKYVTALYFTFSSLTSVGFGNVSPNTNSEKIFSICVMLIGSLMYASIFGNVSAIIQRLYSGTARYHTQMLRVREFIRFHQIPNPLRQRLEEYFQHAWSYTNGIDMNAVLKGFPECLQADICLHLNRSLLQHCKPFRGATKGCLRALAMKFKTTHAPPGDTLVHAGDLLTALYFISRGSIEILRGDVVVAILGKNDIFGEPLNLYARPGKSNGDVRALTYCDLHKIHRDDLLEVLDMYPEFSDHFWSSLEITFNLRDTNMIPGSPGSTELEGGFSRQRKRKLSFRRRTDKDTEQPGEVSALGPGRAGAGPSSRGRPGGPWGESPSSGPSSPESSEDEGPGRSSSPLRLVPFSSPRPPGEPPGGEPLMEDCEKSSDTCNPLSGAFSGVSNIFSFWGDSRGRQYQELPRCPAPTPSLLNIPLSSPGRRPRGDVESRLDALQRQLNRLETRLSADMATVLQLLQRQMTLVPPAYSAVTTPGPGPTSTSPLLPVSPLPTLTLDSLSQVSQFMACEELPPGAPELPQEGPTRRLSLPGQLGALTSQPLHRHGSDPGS

[7] = test system: Rattus norvegicus; assay: Unbound clearance in Wistar Han rat at 0.5 mg/kg, iv by LC-MS/MS analysis; assay type: ADME, organism-based; conditions: in vivo
[8] = target: T5, Voltage-gated inwardly rectifying potassium channel KCNH2; assay: Inhibition of human ERG by PatchXpress method
[9] = target: Cytochrome P450 3A4 (Homo sapiens, UniProt P08684); assay: Inhibition of CYP3A4 (unknown origin); assay type: ADME
Cytochrome P450 3A4, sequence (P08684 whole entry): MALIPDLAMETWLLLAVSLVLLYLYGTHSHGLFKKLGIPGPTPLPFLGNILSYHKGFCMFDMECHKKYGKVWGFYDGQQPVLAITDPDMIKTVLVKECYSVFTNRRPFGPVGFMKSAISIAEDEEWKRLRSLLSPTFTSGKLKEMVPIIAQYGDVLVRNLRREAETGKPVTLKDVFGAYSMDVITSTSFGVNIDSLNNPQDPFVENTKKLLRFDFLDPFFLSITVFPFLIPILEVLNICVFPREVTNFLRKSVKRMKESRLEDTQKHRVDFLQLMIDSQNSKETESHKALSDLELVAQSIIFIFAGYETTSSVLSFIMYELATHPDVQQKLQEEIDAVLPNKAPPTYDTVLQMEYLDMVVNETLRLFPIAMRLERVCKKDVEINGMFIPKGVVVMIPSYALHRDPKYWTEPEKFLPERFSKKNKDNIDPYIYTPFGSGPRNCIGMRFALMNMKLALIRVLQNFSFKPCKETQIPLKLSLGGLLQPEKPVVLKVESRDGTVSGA

[10] = target: T6, Nuclear receptor subfamily 1 group I member 2 (Homo sapiens, UniProt O75469); assay: Activity at human PXR; assay type: ADME
T6 sequence (O75469 whole entry): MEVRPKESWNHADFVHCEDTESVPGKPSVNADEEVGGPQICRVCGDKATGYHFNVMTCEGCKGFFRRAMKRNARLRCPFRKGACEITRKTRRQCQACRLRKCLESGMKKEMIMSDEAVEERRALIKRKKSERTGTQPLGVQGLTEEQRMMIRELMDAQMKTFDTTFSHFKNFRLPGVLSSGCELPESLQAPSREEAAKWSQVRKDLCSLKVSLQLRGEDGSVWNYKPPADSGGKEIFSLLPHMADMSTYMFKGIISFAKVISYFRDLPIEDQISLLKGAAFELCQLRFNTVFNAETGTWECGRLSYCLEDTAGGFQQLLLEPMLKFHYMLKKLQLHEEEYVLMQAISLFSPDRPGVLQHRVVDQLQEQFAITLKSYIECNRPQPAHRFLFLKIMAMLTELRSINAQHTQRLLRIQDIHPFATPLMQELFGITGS

[11] = Solubility in fasted state simulated intestinal fluid using crystalline compound by equilibration method; assay type: physicochemical
[12] = Intrinsic clearance in rat liver microsomes; assay type: ADME, microsome; conditions: read-out: CLH
[13] = Intrinsic clearance in dog liver microsomes; assay type: ADME, Canis lupus familiaris, microsome; conditions: read-out: CLH
[14] = Intrinsic clearance in rhesus monkey liver microsomes; assay type: ADME, Macaca mulatta, microsome; conditions: read-out: CLH
[15] = Intrinsic clearance in human liver microsomes; assay type: ADME, microsome; conditions: read-out: CLH
[16] = Fraction unbound in rat plasma; assay type: ADME, cell-free
[17] = Fraction unbound in dog plasma; assay type: ADME, cell-free, Canis lupus familiaris
[18] = Fraction unbound in rhesus monkey plasma; assay type: ADME, cell-free, Macaca mulatta
[19] = Fraction unbound in human plasma; assay type: ADME, cell-free
[20] = Plasma clearance in Wistar Han rat at 0.5 mg/kg, iv by LC-MS/MS analysis; assay type: ADME, organism-based
[21] = Plasma clearance in Beagle dog at 0.5 mg/kg, iv by LC-MS/MS analysis; assay type: ADME, organism-based, Canis lupus familiaris
[22] = Plasma clearance in rhesus monkey at 0.5 mg/kg, iv by LC-MS/MS analysis; assay type: ADME, organism-based, Macaca mulatta
[23] = Volume of distribution in Wistar Han rat at 0.5 mg/kg, iv by LC-MS/MS analysis; assay type: ADME, organism-based; conditions: in vivo
[24] = Volume of distribution in Beagle dog at 0.5 mg/kg, iv by LC-MS/MS analysis; assay type: ADME, organism-based, Canis lupus familiaris; conditions: in vivo
[25] = Volume of distribution in rhesus monkey at 0.5 mg/kg, iv by LC-MS/MS analysis; assay type: ADME, organism-based, Macaca mulatta; conditions: in vivo
[26] = Half life in Wistar Han rat at 0.5 mg/kg, iv by LC-MS/MS analysis; assay type: ADME, organism-based; conditions: in vivo
[27] = Half life in Beagle dog at 0.5 mg/kg, iv by LC-MS/MS analysis; assay type: ADME, organism-based, Canis lupus familiaris; conditions: in vivo
[28] = Half life in rhesus monkey at 0.5 mg/kg, iv by LC-MS/MS analysis; assay type: ADME, organism-based, Macaca mulatta; conditions: in vivo
[29] = Oral bioavailability in Wistar Han rat by LC-MS/MS analysis; assay type: ADME, organism-based; conditions: in vivo
[30] = Oral bioavailability in Beagle dog by LC-MS/MS analysis; assay type: ADME, organism-based, Canis lupus familiaris; conditions: in vivo
[31] = Oral bioavailability in rhesus monkey by LC-MS/MS analysis; assay type: ADME, organism-based, Macaca mulatta; conditions: in vivo
[32] = Lipophilicity, log D of the compound at pH 7 by HPLC method; assay type: physicochemical; conditions: buffer
[33] = test system: Rattus norvegicus; assay: Unbound volume of distribution in Wistar Han rat at 0.5 mg/kg, iv by LC-MS/MS analysis; assay type: ADME, organism-based; conditions: in vivo
[34] = test system: Mus musculus; assay: Antidiabetic activity in C57BL/6 Tac mouse assessed as maximum decrease in blood glucose AUC administered via oral gavage 30 mins prior to oral glucose load measured at 20 to 60 mins post glucose challenge by OGTT; assay type: functional; conditions: C57BL/6, po, read-out: MED
Summary of the method: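 Eleven-week-old lean C57BL/6 Tac mice (n = 8/group) were fasted overnight and dosed by oral gavage in PEG400/23.5% HPBCD (15/85 v/v). Oral glucose (3 g/kg) was given 30 min later. Tail-nick glucometer glucose at 0, 20, 40, 60 min; glucose AUC per mouse, expressed as % change vs vehicle, with t-test or one-way ANOVA. Dose titration gave the minimal dose for maximal efficacy.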

[35] = Drug uptake in C57BL/6 Tac mouse blood at 0.1 mg/kg, po via gavage measured at 90 mins post dose; assay type: ADME, organism-based; conditions: whole blood, read-out: Drug uptake
Summary of the method: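 Blood drug concentration was taken at 90 min after an oral 0.1 mpk dose in mice, within oGTT dose-titration PK/PD studies.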

[36] = Agonist activity at rhesus monkey GPR119; design: species or system Macaca mulatta
[37] = Ratio of drug level in C57BL/6 Tac mouse blood to plasma at 0.1 mg/kg, po via gavage measured at 90 mins post dose; assay type: ADME, organism-based; conditions: blood and plasma

SMILES: CCc1cnc(N2CCC([C@H]3C[C@H]3CCOc3ccc(CC(=O)N4CCC4)c(F)c3)CC2)nc1
EC50 [1]: 0.4 nM
Activity [2]: 103%
EC50 [3]: 0.84 nM
Activity [4]: 111%
solubility kinetic [5]: 140 µM (≈ 65.3 µg/mL)
IC50 [6]: 3200 nM

SMILES: NC(=O)Cc1ccc(OCC[C@@H]2C[C@@H]2C2CCN(c3ncc(Cl)cn3)CC2)cc1
EC50 [1]: 67 nM
Activity [2]: 85%
EC50 [3]: 16 nM
Activity [4]: 68%

SMILES: O=C(Cc1ccc(OCC[C@@H]2C[C@@H]2C2CCN(c3ncc(Cl)cn3)CC2)cc1)N1CCC1
EC50 [1]: 0.8 nM
Activity [2]: 82%
EC50 [3]: 0.5 nM
Activity [4]: 93%
solubility kinetic [5]: 97 µM (≈ 44.1 µg/mL)
half-life [26]: 4.7 h
IC50 [6]: 7400 nM

SMILES: O=C(Cc1ccc(OCC[C@@H]2C[C@@H]2C2CCN(c3ncc(Cl)cn3)CC2)cc1F)N1CCCCC1
EC50 [1]: 1.5 nM
Activity [2]: 116%
EC50 [3]: 2.2 nM
Activity [4]: 92%
solubility kinetic [5]: 124 µM (≈ 62.1 µg/mL)
IC50 [6]: 3300 nM

SMILES: COCc1cnc(N2CCC([C@H]3C[C@H]3CCOc3ccc(CC(=O)N4CCC4)c(F)c3)CC2)nc1
EC50 [1]: 0.7 nM
Activity [2]: 82%
EC50 [3]: 1.6 nM
Activity [4]: 90%
solubility kinetic [5]: 152 µM (≈ 73.4 µg/mL)
half-life [26]: 1.9 h
IC50 [6]: 19000 nM

Compounds with a lower EC50 [1], results first:

EC50 [1]: 0.2 nM
Activity [2]: 91%
EC50 [3]: 0.8 nM
Activity [4]: 116%
solubility kinetic [5]: 139 µM (≈ 69.6 µg/mL)
CL free [7]: 430 mL/min/kg
IC50 [9]: > 50000 nM
EC50 [10]: > 30000 nM
solubility thermodynamic [11]: 51 µg/mL (≈ 102 µM)
CLint scaled [12]: 189 mL/min/kg
CLint scaled [13]: 39 mL/min/kg
CLint scaled [14]: 44 mL/min/kg
CLint scaled [15]: 39 mL/min/kg
fraction unbound [16]: 0.067
fraction unbound [17]: 0.055
fraction unbound [18]: 0.08
fraction unbound [19]: 0.038
clearance [20]: 29 mL/min/kg
clearance [21]: 2 mL/min/kg
clearance [22]: 14 mL/min/kg
Vd [23]: 4.8 L/kg
Vd [24]: 4.3 L/kg
Vd [25]: 3.5 L/kg
half-life [26]: 3.5 h
half-life [27]: 29 h
half-life [28]: 7.6 h
bioavailability [29]: 80%
bioavailability [30]: 55%
bioavailability [31]: 44%
logD [32]: 4.1
Vdu [33]: 72 L/kg
concentration at 1.5 h [35]: 10 nM
EC50 [36]: 0.1 nM
blood plasma ratio at 1.5 h [37]: 0.55
SMILES: COCc1cnc(N2CCC([C@H]3C[C@H]3CCOc3cc(F)c(CC(=O)N4CCC4)c(F)c3)CC2)nc1
IC50 [8]: 12000 nM
minimal effective dose [34]: 0.1 mg/kg
IC50 [6]: 9100 to 9200 nM

EC50 [1]: 0.2 nM
Activity [2]: 106%
EC50 [3]: 0.4 nM
Activity [4]: 146%
solubility kinetic [5]: 137 µM (≈ 64.8 µg/mL)
half-life [26]: 6.9 h
SMILES: O=C(Cc1ccc(OCC[C@@H]2C[C@@H]2C2CCN(c3ncc(Cl)cn3)CC2)cc1F)N1CCC1
IC50 [6]: 3300 nM
